According to ChEMBL document CHEMBL1681751, “Synthesis and biological evaluation of imidazolo[2,1-b]benzothiazole derivatives, as potential p53 inhibitors” (Bioorg Med Chem, 2011):
Active and inactive are the calls of the source. No cut-off for these calls is given here.

Assays:
IGROV-1 [1] = assay: Antiproliferative activity against human IGROV1 cells after 72 hrs by cell counter; format: functional, cell-based
Method in brief: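 Log-phase cells seeded in duplicate; for the paclitaxel combination, cells got compound 2 h before the antimicrotubule agent. Final DMSO at most 0.5%. After treatment, adherent cells were trypsinized and counted with a cell counter. IC50 is the concentration giving 50% fewer cells than untreated control.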

IGROV-1 [2] = assay: Reduction of paclitaxel-induced p21 expression in human IGROV1 cells at 0.12 uM after 24 hrs by Western blot analysis; format: functional, cell-based
Method in brief: (§1)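 IGROV-1 cells were treated 24 h with paclitaxel 0.12 µM, compound, or both, then lysed. p53 and p21waf1 were detected by Western blot.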

IGROV-1 [3] = assay: Reduction of paclitaxel-induced p21 expression in human IGROV1 cells at 5 uM after 24 hrs by Western blot analysis; format: functional, cell-based; method in brief: as §1
IGROV-1 [4] = assay: Reduction of paclitaxel-induced p21 expression in human IGROV1 cells at 0.3 uM after 24 hrs by Western blot analysis; format: functional, cell-based; method in brief: as §1
IGROV-1 [5] = assay: Reduction of paclitaxel-induced p21 expression in human IGROV1 cells at 10 uM after 24 hrs by Western blot analysis; format: functional, cell-based; method in brief: as §1
IGROV-1 [6] = assay: Antitumor activity against human IGROV1 cells xenografted in athymic Swiss nude mouse assessed as tumor volume inhibition at 3 mg/kg, iv every 4 days for 4 administration; format: functional; set-up: scale not given: the % may be the effect or the level left
Method in brief: (§2)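 Female athymic Swiss nude mice received IGROV-1 tumors sc in the right flank (10^7 cells/mouse), then maintained by serial sc passage of about 3x3x3 mm fragments. Dosing was iv, q4dx4, starting when tumors were about 80 mg. Read-out was % tumor volume inhibition, treated vs control, 4 mice per group, Student's t-test vs control.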

IGROV-1 [7] = assay: Antitumor activity against human IGROV1 cells xenografted in athymic Swiss nude mouse assessed as tumor volume inhibition at 9 mg/kg, iv every 4 days for 4 administration; format: functional; set-up: scale not given: the % may be the effect or the level left; method in brief: as §2
Mus musculus [8] = assay: Toxicity in athymic Swiss nude mouse assessed as body weight loss at 3 mg/kg, iv every 4 days for 4 administration; format: organism-based; set-up: dose 3 mg/kg, route intravenous; conditions: in vivo, 96 h
Method in brief: (§3)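 Female athymic Swiss nude mice with sc IGROV-1 xenografts were dosed iv every four days for 4 administrations (q4dx4), 4 mice per group. Toxicity was scored as % body weight loss from drug treatment, with lethal toxicity counted per group.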

Mus musculus [9] = assay: Toxicity in athymic Swiss nude mouse assessed as body weight loss at 9 mg/kg, iv every 4 days for 4 administration; format: organism-based; set-up: dose 9 mg/kg, route intravenous; conditions: in vivo, 96 h; method in brief: as §3
Mus musculus [10] = assay: Toxicity in athymic Swiss nude mouse assessed as lethal toxicity at 3 mg/kg, iv every 4 days for 4 administration; format: organism-based; set-up: dose 3 mg/kg, route intravenous; conditions: in vivo, 96 h
Method in brief: (§4)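 Female athymic Swiss nude mice bearing sc IGROV-1 human ovarian carcinoma xenografts (10^7 exponentially growing cells/mouse into right flank; lines kept by serial sc fragment passage). Dosed iv every four days for 4 administrations (q4dx4), starting when tumors were measurable (around 80 mg). Lethal toxicity scored as animals dying per group (4 mice/group).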

Mus musculus [11] = assay: Toxicity in athymic Swiss nude mouse assessed as lethal toxicity at 9 mg/kg, iv every 4 days for 4 administration; format: organism-based; set-up: dose 9 mg/kg, route intravenous; conditions: in vivo, 96 h; method in brief: as §4
IGROV-1 [12] = assay: Induction of apoptosis in human IGROV1 cells at 0.12 uM after 72 hrs by TUNEL assay; format: functional
Method in brief: (§5)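 IGROV-1 cells were exposed for 72 h; in the combination they were pretreated 2 h with compound before paclitaxel. Cells were fixed in 4% paraformaldehyde for 60 min at room temperature and washed. TUNEL labelling with fluorescein was read by flow cytometry as % TUNEL-positive cells, with at least three independent experiments.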

U2OS = assay: Antitumor activity against human U2OS cells xenografted in athymic Swiss nude mouse at 24 mg/kg, iv administered every 4 days relative to paclitaxel; format: functional, organism-based; set-up: dose 24 mg/kg
Method in brief: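 U2OS osteosarcoma tumors were grown sc in female athymic Swiss nude mice from 10^7 cells/mouse and kept by serial fragment passage. Dosing was iv every four days for 4 administrations, alone or combined with paclitaxel, starting at about 80 mm3. Controls received solvent. Tumor growth and complete regressions were followed.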

IGROV-1 [13] = assay: Antitumor activity against human IGROV1 cells xenografted in athymic Swiss nude mouse assessed as tumor volume inhibition at 18 mg/kg, iv every 4 days for 4 administration; format: functional; set-up: scale not given: the % may be the effect or the level left; method in brief: as §2
Mus musculus [14] = assay: Toxicity in athymic Swiss nude mouse assessed as body weight loss at 18 mg/kg, iv every 4 days for 4 administration; format: organism-based; set-up: dose 18 mg/kg, route intravenous; conditions: in vivo, 96 h; method in brief: as §3
Mus musculus [15] = assay: Toxicity in athymic Swiss nude mouse assessed as lethal toxicity at 18 mg/kg, iv every 4 days for 4 administration; format: organism-based; set-up: dose 18 mg/kg, route intravenous; conditions: in vivo, 96 h; method in brief: as §4
IGROV-1 [16] = assay: Induction of apoptosis in human IGROV1 cells at 5 uM after 72 hrs by TUNEL assay; format: functional; method in brief: as §5

For `Cc1ccc(-c2cn3c4c(sc3n2)CCCC4)cc1`, which IC50 (IGROV-1 [1]; Homo sapiens, IGROV-1, 72 h) is on record?
Its IC50 is 23 µM.

Which IC50 (IGROV-1 [1]; Homo sapiens, IGROV-1, 72 h) does the source give for `Brc1ccc(-c2cn3c(n2)sc2ccccc23)cc1` here?
Its IC50 is 0.3 µM.

For `NCc1ccc(-c2cn3c(n2)sc2ccccc23)cc1` [listing 1 of 2 here], which Activity (IGROV-1 [2]) is on record?
The Activity was “Active”.

And the Activity (IGROV-1 [3])?
Its Activity is “Active”.

And the Activity (IGROV-1 [4])?
Its Activity is “Active”.

And the Activity (IGROV-1 [5])?
Its Activity is “Active”.

Which IC50 (IGROV-1 [1]; Homo sapiens, IGROV-1, 72 h) does the source give for `Cn1c2ccccc2n2cc(-c3ccc(C#N)cc3)nc12` here?
The IC50 was 7 µM.

Which results are given for `Nc1ccc(-c2cn3c(n2)sc2ccccc23)cc1` [listing 1 of 3 here]?
Activity (IGROV-1 [2]): Active; Activity (IGROV-1 [3]): Active; Activity (IGROV-1 [4]): Active; Activity (IGROV-1 [5]): Active

`CC(=O)NCc1ccc(-c2cn3c(n2)sc2ccccc23)cc1` was tested. Which IC50 (IGROV-1 [1]; Homo sapiens, IGROV-1, 72 h) did it give?
The IC50 was 12 µM.

For `Nc1ccc(-c2cn3c(n2)sc2ccccc23)cc1` [listing 2 of 3 here], which IC50 (IGROV-1 [1]; igrov-1) is on record?
The IC50 was 5 µM.

Which IC50 (IGROV-1 [1]; Homo sapiens, IGROV-1, 72 h) does the source give for `O=[N+]([O-])c1ccc(-c2cn3c(n2)sc2ccccc23)cc1` here?
Its IC50 is 2 µM.

`OCc1ccc(-c2cn3c(n2)sc2ccccc23)cc1` was tested. Which IC50 (IGROV-1 [1]; Homo sapiens, IGROV-1, 72 h) did it give?
Its IC50 is 7 µM.

With `Cl.NCc1ccc(-c2cn3c(n2)sc2ccccc23)cc1` as the compound, how does the IC50 (IGROV-1 [1]; igrov-1) read?
Its IC50 is 0.3 µM.

What about the Activity (IGROV-1 [6]) of the same compound?
The Activity was 15%.

What about the Activity (IGROV-1 [7]) of the same compound?
Its Activity is 46%.

What about the Activity (Mus musculus [8]) of the same compound?
Its Activity is 3%.

And the Activity (Mus musculus [9])?
The Activity was 5%.

What about the Activity (Mus musculus [10]) of the same compound?
Its Activity is “Non-toxic”.

What about the Activity (Mus musculus [11]) of the same compound?
Its Activity is “Non-toxic”.

Which IC50 (IGROV-1 [1]; igrov-1) does the source give for `Nc1ccc(-c2cn3c4c(sc3n2)CCCC4)cc1` [listing 1 of 3 here] here?
Its IC50 is 19 µM.

For `Cc1ccc(-c2cn3c(n2)sc2ccccc23)cc1`, which IC50 (IGROV-1 [1]; Homo sapiens, IGROV-1, 72 h) is on record?
Its IC50 is 0.3 µM.

Which Activity (IGROV-1 [2]) does the source give for `Nc1ccc(-c2cn3c4c(sc3n2)CCCC4)cc1` [listing 2 of 3 here] here?
The Activity was “Active”.

What about the Activity (IGROV-1 [3]) of the same compound?
Its Activity is “Active”.

And the Activity (IGROV-1 [4])?
The Activity was “Active”.

What about the Activity (IGROV-1 [5]) of the same compound?
Its Activity is “Active”.

How did the Activity (IGROV-1 [12]) turn out when `CC(=O)O[C@H]1C(=O)[C@@]2(C)[C@H]([C@H](OC(=O)c3ccccc3)[C@]3(O)C[C@H](OC(=O)[C@H](O)[C@@H](NC(=O)c4ccccc4)c4ccccc4)C(C)=C1C3(C)C)[C@]1(OC(C)=O)CO[C@@H]1C[C@@H]2O` [PACLITAXEL] was run?
The Activity was 13%.

What about the Activity (U2OS) of the same compound?
The Activity was “inactive”.

Which IC50 (IGROV-1 [1]; Homo sapiens, IGROV-1, 72 h) does the source give for `CCn1c2ccccc2n2cc(-c3ccc(C#N)cc3)nc12` here?
Its IC50 is 4.5 µM.

How did the IC50 (IGROV-1 [1]; Homo sapiens, IGROV-1, 72 h) turn out when `N#Cc1ccc(-c2cn3c(n2)sc2ccccc23)cc1` was run?
Its IC50 is 0.03 µM.

How did the IC50 (IGROV-1 [1]; igrov-1) turn out when `Cl.NCc1ccc(-c2cn3c4c(sc3n2)CCCC4)cc1` was run?
Its IC50 is 31 µM.

And the Activity (IGROV-1 [7])?
The Activity was 21%.

And the Activity (IGROV-1 [13])?
The Activity was 27%.

And the Activity (Mus musculus [9])?
The Activity was 6%.

And the Activity (Mus musculus [14])?
Its Activity is 4%.

And the Activity (Mus musculus [11])?
Its Activity is “Non-toxic”.

What about the Activity (Mus musculus [15]) of the same compound?
The Activity was “Non-toxic”.

Which IC50 (IGROV-1 [1]; igrov-1) does the source give for `NCc1ccc(-c2cn3c4c(sc3n2)CCCC4)cc1` [listing 1 of 2 here] here?
The IC50 was 12 µM.

How did the IC50 (IGROV-1 [1]; igrov-1) turn out when `Nc1ccc(-c2cn3c4c(sc3n2)CCCC4)cc1` [listing 3 of 3 here] was run?
Its IC50 is 4 µM.

What about the Activity (IGROV-1 [16]) of the same compound?
The Activity was 4%.

With `NCc1ccc(-c2cn3c(n2)sc2ccccc23)cc1` [listing 2 of 2 here] as the compound, how does the IC50 (IGROV-1 [1]; igrov-1) read?
The IC50 was 0.03 µM.

Which IC50 (IGROV-1 [1]; Homo sapiens, IGROV-1, 72 h) does the source give for `O=Cc1ccc(-c2cn3c(n2)sc2ccccc23)cc1` here?
Its IC50 is 6 µM.

How did the IC50 (IGROV-1 [1]; Homo sapiens, IGROV-1, 72 h) turn out when `CC(=O)NCc1ccc(-c2cn3c4c(sc3n2)CCCC4)cc1` was run?
The IC50 was 28 µM.

`NCCC(=O)NCc1ccc(-c2cn3c(n2)sc2ccccc23)cc1` was tested. Which IC50 (IGROV-1 [1]; Homo sapiens, IGROV-1, 72 h) did it give?
Its IC50 is 3 µM.

`N#Cc1ccc(-c2cn3c4c(sc3n2)CCCC4)cc1` was tested. Which IC50 (IGROV-1 [1]; Homo sapiens, IGROV-1, 72 h) did it give?
Its IC50 is 8 µM.

For `NCc1ccc(-c2cn3c4c(sc3n2)CCCC4)cc1` [listing 2 of 2 here], which Activity (IGROV-1 [2]) is on record?
The Activity was “Active”.

What about the Activity (IGROV-1 [3]) of the same compound?
The Activity was “Active”.

What about the Activity (IGROV-1 [4]) of the same compound?
Its Activity is “Active”.

And the Activity (IGROV-1 [5])?
The Activity was “Active”.

`CC(C)NC(=O)CCNCc1ccc(-c2cn3c(n2)sc2ccccc23)cc1` was tested. Which IC50 (IGROV-1 [1]; Homo sapiens, IGROV-1, 72 h) did it give?
The IC50 was 5 µM.

How did the IC50 (IGROV-1 [1]; igrov-1) turn out when `Nc1ccc(-c2cn3c(n2)sc2ccccc23)cc1` [listing 3 of 3 here] was run?
The IC50 was 1 µM.

With `COc1ccc(-c2ccc(-c3cn4c(n3)sc3ccccc34)cc2)cc1` as the compound, how does the IC50 (IGROV-1 [1]; Homo sapiens, IGROV-1, 72 h) read?
The IC50 was < 1 µM.
